Measured values collected from several papers.
Target: Cyclin-dependent kinase 11A (CDK11A, Homo sapiens, UniProt Q9UQ88)
One construct used (Q9UQ88 1-783): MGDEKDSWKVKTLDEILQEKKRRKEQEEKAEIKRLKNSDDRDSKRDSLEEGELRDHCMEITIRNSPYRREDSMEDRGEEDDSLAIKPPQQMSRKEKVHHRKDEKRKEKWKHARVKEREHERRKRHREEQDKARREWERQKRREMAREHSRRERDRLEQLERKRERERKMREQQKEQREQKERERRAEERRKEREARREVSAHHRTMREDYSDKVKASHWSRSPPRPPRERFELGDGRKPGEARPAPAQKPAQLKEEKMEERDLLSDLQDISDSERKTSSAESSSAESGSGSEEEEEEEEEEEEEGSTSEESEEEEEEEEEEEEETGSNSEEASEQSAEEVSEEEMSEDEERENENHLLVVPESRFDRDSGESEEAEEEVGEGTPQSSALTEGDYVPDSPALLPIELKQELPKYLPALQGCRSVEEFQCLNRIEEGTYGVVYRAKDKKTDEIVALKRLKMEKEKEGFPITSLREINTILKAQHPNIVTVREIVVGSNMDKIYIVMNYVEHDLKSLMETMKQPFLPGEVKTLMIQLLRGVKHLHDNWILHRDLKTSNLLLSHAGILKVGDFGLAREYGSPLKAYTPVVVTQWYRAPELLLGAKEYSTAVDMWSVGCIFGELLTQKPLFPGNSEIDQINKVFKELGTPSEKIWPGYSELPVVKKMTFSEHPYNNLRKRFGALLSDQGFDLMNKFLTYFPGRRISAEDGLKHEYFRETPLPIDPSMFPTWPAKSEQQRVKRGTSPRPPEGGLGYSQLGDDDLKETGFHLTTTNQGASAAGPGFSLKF

CN(C)c1nccc(-c2cnc3ncccn23)n1  remaining binding (binding; 1 µM): 100%
O=C(c1ccc(Nc2ncc(Cl)c(-c3cc4ccccc4s3)n2)cc1)N1CCC(N2CCCC2)CC1  remaining binding (binding, competition with immobilised ligand; 1 µM): 85%
F[C@@H]1CCN(c2nccc(-c3cnn4ncccc34)n2)C1  remaining binding (binding; 1 µM): 100%
CCC(=O)N[C@H]1CC[C@@H](C(=O)N(C)c2ccc(-c3nc4ccccc4o3)cc2)C1  remaining binding (cell-free assay, competition with immobilised ligand; 1 µM): 97%
Nc1ncc2c(n1)-c1c([nH]c3ccc(C#CC4CC4)cc13)CCCC2  remaining binding (binding, competition with immobilised ligand; 1 µM): 93%
NS(=O)(=O)c1cc(NC(=O)C2(c3ccccc3Cl)CC2)ccc1Oc1cccc(Cl)c1  remaining binding (binding, competition with immobilised ligand; 1 µM): 73%
C[C@@H](c1ccc(-n2cnc3c(N)ncnc32)cc1)N1CCc2nn(C)c(Cc3ccccc3)c2C1=O  remaining binding (binding, competition with immobilised ligand; 0.1 µM): 100%
Cc1cnn2ncc(-c3ccnc(N(C)C)n3)c2c1  remaining binding (binding; 1 µM): 100%
CNC(=O)c1ccc(Nc2ncc(C(F)(F)F)c(NCc3nccnc3N(C)S(C)(=O)=O)n2)cc1  remaining binding (binding, competition with immobilised ligand; 0.1 µM): 77%
C[C@H]1CCN(c2nccc(-c3cnn4ncccc34)n2)C1  remaining binding (binding; 1 µM): 81%
O=C(Nc1c[nH]nc1C(=O)NC1CCNCC1)c1cc(F)cc(F)c1  remaining binding (binding, competition with immobilised ligand; 1 µM): 100%
N[C@H]1CCN(c2nccc(-c3cnn4ncccc34)n2)C1  remaining binding (binding; 1 µM): 82%
CNC(=O)[C@@H]1CC[C@@H](n2c(-c3ccc4cnccc4c3)nc3ccc(C(=O)NCc4cccc(C(N)=O)c4)cc32)C1  remaining binding (binding, competition with immobilised ligand; 1 µM): 100%
CN1CCN(c2cnc3c(C4CCN(C(=O)c5ccc(OC(F)(F)F)cc5N)CC4)ncnc3c2)CC1  remaining binding (binding, competition with immobilised ligand; 1 µM): 61%
CN(C)c1nccc(-c2cnn3ncccc23)n1  remaining binding (binding; 1 µM): 92%
O=C(Nc1cccnn1)N1CCC(=Cc2cccc(Oc3ccc(C(F)(F)F)cn3)c2)CC1  remaining binding (cell-free assay, competition with immobilised ligand; 1 µM): 82%
O=C(NCCCN1CCOCC1)c1ccc(Nc2nccc(-c3cc4ccccc4s3)n2)cc1  remaining binding (binding, competition with immobilised ligand; 1 µM): 56%
CC(=O)N1CCC(c2ccc(C(=O)NC3=NCCN3)cc2C(F)(F)F)CC1  remaining binding (binding, competition with immobilised ligand; 1 µM): 100%
Cc1cnc(Nc2ccc(C(=O)N3CCC(N4CCCC4)CC3)cc2)nc1-c1cc2ccccc2s1  remaining binding (binding, competition with immobilised ligand; 1 µM): 100%
c1cncc(-c2cccc(Nc3nccc(NC4CCCCC4)n3)c2)c1  remaining binding (binding, competition with immobilised ligand; 10 µM): 98%
